The results in this text go back to ChEMBL document CHEMBL5576109, “Hydantoin derivative dimers as broad-spectrum antimicrobial agents against ESKAPE pathogens with enhanced killing rate and stability” (RSC Med Chem, 2024).

Values after ≈ are worked out from the molar mass of the structure shown.

The test system of data set [1] is Escherichia coli. Kind of data set: Drug resistance, ratio of MIC for Escherichia coli ATCC 25922 after 25 passages to MIC for Escherichia coli ATCC 25922 after initial exposure. It counts as functional. Summed up:
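Serial passage resistance selection: after each broth MIC determination, bacteria from the 1/2 MIC well were withdrawn and diluted to 1 × 10^6 CFU/mL for the next MIC measurement. Repeated for 25 passages; MIC after passage 25 compared with the initial MIC.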

Data set [2] has as its system Staphylococcus aureus. As to the kind of experiment: Antibacterial activity against Staphylococcus aureus ATCC 29213 assessed as reduction bacterial growth after 16 hrs by TECAN SPARK microplate reader analysis. It counts as functional. A digest of the protocol: (§1)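 Single colony grown overnight in 4 mL TSB at 37 °C, diluted 100-fold and grown to mid-log phase. Compounds 2-fold serially diluted in TSB and mixed 1:1 with bacteria in TSB (1 × 10^6 CFU/mL). Incubated 16 h at 37 °C, then A600 read. MIC taken as the lowest concentration giving complete growth inhibition.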

Another data set relates to Enterococcus faecalis. Kind of data set: Antibacterial activity against Enterococcus faecalis ATCC 29212 assessed as reduction bacterial growth after 16 hrs by TECAN SPARK microplate reader analysis. It counts as functional. A digest of the protocol: as §1
Another data set concerns Bacillus subtilis. Kind of data set: Antibacterial activity against Bacillus subtilis ATCC 6633 assessed as reduction bacterial growth after 16 hrs by TECAN SPARK microplate reader analysis. It counts as functional. A digest of the protocol:
as §1

Data set [3] has as its system Staphylococcus aureus. Kind of data set: Antibacterial activity against methicillin-resistant Staphylococcus aureus ATCC 43300 assessed as reduction bacterial growth after 16 hrs by TECAN SPARK microplate reader analysis. In kind it is functional. Summed up: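 Broth microdilution in TSB: single colony grown overnight at 37 °C, diluted 100-fold and grown to mid-log phase. 2-fold serial compound dilutions mixed 1:1 with bacteria at 1 × 10^6 CFU/mL, incubated 16 h at 37 °C, absorbance read at 600 nm. MIC taken as lowest concentration giving complete growth inhibition.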

Data set [4] has as its system Escherichia coli. As to the kind of experiment: Antibacterial activity against Escherichia coli ATCC 25922 assessed as reduction bacterial growth after 16 hrs by TECAN SPARK microplate reader analysis. In kind it is functional. Summed up: as §1
The subject of the next data set is Pseudomonas aeruginosa. As to the kind of experiment: Antibacterial activity against Pseudomonas aeruginosa CMCC 10104 assessed as reduction bacterial growth after 16 hrs by TECAN SPARK microplate reader analysis. It counts as functional. A digest of the protocol: as §1
A further data set relates to Acinetobacter baumannii. Kind of data set: Antibacterial activity against Acinetobacter baumannii ATCC 19606 assessed as reduction bacterial growth after 16 hrs by TECAN SPARK microplate reader analysis. It counts as functional. A digest of the protocol:
as §1

The next data set concerns Klebsiella pneumoniae. Kind of data set: Antibacterial activity against Klebsiella pneumoniae ATCC 10031 assessed as reduction bacterial growth after 16 hrs by TECAN SPARK microplate reader analysis. It counts as functional. Summed up: as §1
Data set [5] in a line: Hemolytic activity in mouse red blood cells assessed as hemolysis incubated for 1 hr by TECAN SPARK microplate reader analysis. It counts as toxicity, cell-based, Erythrocyte. To be noted: red blood cells (erythrocytes). A digest of the protocol:
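Mouse RBCs washed three times in 1× PBS by centrifugation (3500 rpm, 10 min) and made up as a 5% v/v suspension. Incubated with 2-fold serially diluted compound in PBS for 1 h at 37 °C, then centrifuged. Supernatant diluted in PBS and A540 read. % hemolysis calculated relative to 1% Triton X-100 (100%) and PBS (0%).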

Regarding GENTAMICIN, the Ratio with Escherichia coli [1] was found to be 32.
Consider `CCCCCCCN1C(=O)[C@H](CCCCN)N(Cc2ccc(-c3ccc(CN4C(=O)N(CCCCCCC)C(=O)[C@@H]4CCCCN)cc3)cc2)C1=O`, for which the MIC – broadly, the smallest concentration in the dilution series that meets the test's criterion for growth inhibition – in the data set on Staphylococcus aureus [2] came to 3.91 µg/mL (≈ 5.45 µM); in the data set with Enterococcus faecalis, 7.81 µg/mL (≈ 10.9 µM); with Bacillus subtilis it was 3.91 µg/mL (≈ 5.45 µM); with Staphylococcus aureus [3] it was 62.5 µg/mL (≈ 87.2 µM); in the data set on Escherichia coli [4], 7.81 µg/mL (≈ 10.9 µM); with Pseudomonas aeruginosa, 15.6 µg/mL (≈ 21.8 µM). Also, the minimal inhibitory concentration (MIC) with Acinetobacter baumannii and in the data set on Klebsiella pneumoniae was 7.81 µg/mL (≈ 10.9 µM) throughout. In data set [5], the HC50 (in general, the concentration that lyses half of the red blood cells) at 1 h came to 156 µg/mL.
Turning to `CCCCCCN1C(=O)[C@H](CCCCN)N(Cc2ccc(C#Cc3ccc(CN4C(=O)N(CCCCCC)C(=O)[C@@H]4CCCCN)cc3)cc2)C1=O`, the MIC in the data set with Staphylococcus aureus [2] was found to be 1.95 µg/mL (≈ 2.73 µM); in the data set with Enterococcus faecalis, 7.81 µg/mL (≈ 11 µM); in the data set with Bacillus subtilis, 3.91 µg/mL (≈ 5.48 µM); in the data set on Staphylococcus aureus [3] it was 62.5 µg/mL (≈ 87.7 µM); in the data set with Escherichia coli [4], 7.81 µg/mL (≈ 11 µM); in the data set on Pseudomonas aeruginosa it was 15.6 µg/mL (≈ 21.9 µM). Besides, the MIC with Acinetobacter baumannii and in the data set with Klebsiella pneumoniae was 7.81 µg/mL (≈ 11 µM) throughout. The HC50 at 1 h in data set [5] was determined as 18 µg/mL.
`CCCCCCN1C(=O)[C@H](CCCCN)N(Cc2ccc(Oc3ccc(CN4C(=O)N(CCCCCC)C(=O)[C@@H]4CCCCN)cc3)cc2)C1=O`: the MIC was 3.91 µg/mL (≈ 5.55 µM) in the data set on Staphylococcus aureus [2]; 7.81 µg/mL (≈ 11.1 µM) in the data set with Enterococcus faecalis; 3.91 µg/mL (≈ 5.55 µM) in the data set on Bacillus subtilis; 7.81 µg/mL (≈ 11.1 µM) with Staphylococcus aureus [3]; 3.91 µg/mL (≈ 5.55 µM) with Escherichia coli [4]; 31.2 µg/mL (≈ 44.3 µM) in the data set with Pseudomonas aeruginosa. In addition, the MIC in the data set on Acinetobacter baumannii and in the data set with Klebsiella pneumoniae was 3.91 µg/mL (≈ 5.55 µM) each time. In addition, in data set [5], the HC50 at 1 h is 69 µg/mL.
With `CCCCCN1C(=O)[C@H](CCCCN)N(Cc2ccc(-c3ccc(CN4C(=O)N(CCCCC)C(=O)[C@@H]4CCCCN)cc3)cc2)C1=O`, the MIC in the data set on Staphylococcus aureus [2] amounted to 7.81 µg/mL (≈ 11.8 µM); with Enterococcus faecalis, 31.2 µg/mL (≈ 47.3 µM); in the data set on Bacillus subtilis it was 7.81 µg/mL (≈ 11.8 µM); in the data set on Staphylococcus aureus [3] it was 15.6 µg/mL (≈ 23.6 µM); in the data set on Escherichia coli [4], 7.81 µg/mL (≈ 11.8 µM); in the data set on Pseudomonas aeruginosa, 62.5 µg/mL (≈ 94.6 µM). Besides, the MIC with Acinetobacter baumannii is 15.6 µg/mL (≈ 23.6 µM); with Klebsiella pneumoniae it was 62.5 µg/mL (≈ 94.6 µM). Further, the concentration for 50% haemolysis (HC50) at 1 h in data set [5] turned out to be 135 µg/mL.
Regarding `CCCCCCN1C(=O)[C@H](CCCCNC(=N)N)N(Cc2cccc(-c3cccc(CN4C(=O)N(CCCCCC)C(=O)[C@@H]4CCCCNC(=N)N)c3)c2)C1=O`, the MIC in the data set on Staphylococcus aureus [2] came to 1.95 µg/mL (≈ 2.52 µM); in the data set on Enterococcus faecalis, 7.81 µg/mL (≈ 10.1 µM); with Bacillus subtilis it was 3.91 µg/mL (≈ 5.06 µM); with Staphylococcus aureus [3] it was 7.81 µg/mL (≈ 10.1 µM); with Escherichia coli [4], 7.81 µg/mL (≈ 10.1 µM); in the data set on Pseudomonas aeruginosa it was 15.6 µg/mL (≈ 20.2 µM). Besides, the minimum inhibitory concentration (MIC) in the data set on Acinetobacter baumannii was 15.6 µg/mL (≈ 20.2 µM); in the data set on Klebsiella pneumoniae, 3.91 µg/mL (≈ 5.06 µM). The HC50 at 1 h in [5] came out at 73.7 µg/mL.
Consider `CCCCCCN1C(=O)[C@H](CCCCN)N(Cc2ccc(-c3ccc(CN4C(=O)N(CCCCCC)C(=O)[C@@H]4CCCCN)cc3)cc2)C1=O`, for which the MIC in the data set on Staphylococcus aureus [2] stood at 1.95 µg/mL (≈ 2.83 µM); in the data set with Enterococcus faecalis, 7.81 µg/mL (≈ 11.3 µM); with Bacillus subtilis, 1.95 µg/mL (≈ 2.83 µM); in the data set with Staphylococcus aureus [3] it was 7.81 µg/mL (≈ 11.3 µM); with Escherichia coli [4], 1.95 µg/mL (≈ 2.83 µM); in the data set with Pseudomonas aeruginosa it was 15.6 µg/mL (≈ 22.7 µM). For the same molecule, the minimal inhibitory concentration (MIC) in the data set with Acinetobacter baumannii turned out to be 3.91 µg/mL (≈ 5.68 µM); in the data set on Klebsiella pneumoniae, 1.95 µg/mL (≈ 2.83 µM). Further, in data set [5], the HC50 at 1 h turned out to be 32.8 µg/mL.
In the case of `NCCCC[C@H]1C(=O)N(C23C[C@H]4C[C@@H](C2)C[C@@H](C3)C4)C(=O)N1Cc1ccc(-c2ccc(CN3C(=O)N(C45C[C@H]6C[C@@H](C4)C[C@@H](C5)C6)C(=O)[C@@H]3CCCCN)cc2)cc1`, the MIC with Staphylococcus aureus [2] is 1.95 µg/mL (≈ 2.47 µM); with Enterococcus faecalis, 7.81 µg/mL (≈ 9.9 µM); in the data set on Bacillus subtilis, 7.81 µg/mL (≈ 9.9 µM); in the data set with Staphylococcus aureus [3], 125 µg/mL (≈ 158 µM); with Escherichia coli [4], 62.5 µg/mL (≈ 79.2 µM); in the data set on Pseudomonas aeruginosa, 250 µg/mL (≈ 317 µM). The MIC worked out at 15.6 µg/mL (≈ 19.8 µM) in the data set with Acinetobacter baumannii and 7.81 µg/mL (≈ 9.9 µM) in the data set with Klebsiella pneumoniae. In addition, the HC50 at 1 h in data set [5] was determined as 33.6 µg/mL.
